System: MS2 coat protein
Assay: apparent Kd, MS2 coat protein; higher = weaker binding; RNA-MaP array; FMN 200 µM where present
Outline: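 Apparent Kd: the median of filtered binding-curve fits from single clusters. Designs were transcribed on Illumina sequencing-chip clusters by stalled E. coli RNA polymerase and titrated with SNAP-549-labelled MS2 coat protein from 0.7 or 1.5 nM, doubling to 3 µM, in 100 mM Tris-HCl pH 7.5, 80 mM KCl, 4 mM MgCl2, BSA, DTT, yeast tRNA and Tween-20. Each series ran without and then with constant ligand, and green signal was normalised to red-channel RNA signal and control-cluster median Fmax.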

[1] = designed as: ON switch for flavin mononucleotide, no ligand
[2] = ligand present: flavin mononucleotide, designed as: ON switch for flavin mononucleotide
[3] = designed as: OFF switch for flavin mononucleotide, no ligand
[4] = ligand present: flavin mononucleotide, designed as: OFF switch for flavin mononucleotide

Sequence	apparent Kd [1] [nM]	apparent Kd [2] [nM]	apparent Kd [3] [nM]	apparent Kd [4] [nM]
GUGCCUAACUAGAAGGCAGCAUGCAAAGCAUUCUGAGGAUAUGGGUUCCGGAAACGGACAUGAGGAUCACCCAUGUGGCACAAA	482	34.7		
GUGCGGUGAGGAUAUACGUAGGUGAAAAUCUGUGUGUUCCUACAUGAGGAUCACCCAUGUAGAAGGCAUGGCAC			148	45.3
CAAUCGGCACAGAAGGGUGACAUGAGGAUCACCCAUGUAGCGUGGCACUCAGGAGGAGCCACGCCACAGGAUAUGUGCCAGCAC	50.5	53.8		
UAUUUAAUCAUAGGAUAUAGUGUGAAAUUUGGACUAGAAGGAUGUAACAUGAGGAUCACCCAUGUGGUAAGUGGGACACAUUGA	107	130		
CGCUGUCAUGCAGGAUAUGCAUUGGAUUACAAUGCAGAAGGGCGAUUACAUGAGGAUCACCCAUGUGUAGACAGUGAAGAAGAC	167	11.9		
UGAGAGUCAGGAUAUCGAAGGUAGUGGAGAGGAGUGUGGUACGAGAAGGGACAUGAGGAUCACCCAUGUAGGUG			322	276
GCCAUCGCAUGAGGAUAUGCUCCGGUUUCCGGAGCAGAAGGUAUGUCAUAAGACAUGAGGAUCACCCAUGUAGGUAAGAUGGCA	221	31.3		
CAGGUAGACUGAGGAUAUACAAUAAGACCUAGUCUAUCUAGGUCACUCACAUGAGGAUCACCCAUGUAGAAGGCAGUCUGCCUG			21.8	79.7
UUGUUGUGUGGAGGAUAUACACUAAUUGUUAGCGUAGAAGGCCACAUGAGGAUCACCCAUGUCCGGGUUACUGCCUAAGGAGUG			548	99.5
UGUAUCUAGUAAGGAUAUACUAUUGAUUCAAUUGUAGAAGGUACAGACAUGAGGAUCACCCAUGUAGUUAUGGAUAUUAGAUAU	74.1	42.3		
GUCCUACAUGAGGAUCACCCAUGUCAGGAUAUGUAGCGUCCGGGCGAUAAGGCUCGGAGCAGAAGGGACAGGUG			14.2	16.2
GGUCCAUCAUGAGGAUAUGGCACCUUAUUUGUGCCAGAAGGCAUGUCGAUAGACAUGAGGAUCACCCAUGUAAUAAAUUGGACC	1430	104		
GAUUAACAUGAGGAUCACCCAUGUGAGGAUAUGGACUGGCUCACUUUUCGAUUCCCGUCUAGAAGGCGCAUCUU			39.3	55.6
UCGGCGCGAGGAUAUACGUUUGCGCGUUUUCGUUUUCGCGUACAUGAGGAUCACCCAUGUAGAAGGCGCGCCGC			16.6	32.1
UUUGUUUUGCAAGGAUAUGUUUAAUUUUAGUUUCCUUACACAUGAGGAUCACCCAUGUUAUACUUACAGAAGGUGCGUAAUUUG			149	136
UGUCUGAUCUAAUAACAUGAGGAUCACCCAUGUGUUCACAACUAGGAUAUCGAUUGUUAAGAAAUCGAGAAGGAGUAUACAUUA			44.8	50.8
CUUUUGUGAGGAUAUCAGGUGUGCUAGCGUACUGGUACAUCUGAGAAGGCACAUGAGGAUCACCCAUGUUUCUA			84.9	74.2
ACAGCGGCAGGAUAUGCAUGCUCCGACUUAUGCCUACAAAGACAUGAGGAUCACCCAUGUAGAAGGGCCAGCGG			13.8	15.2
UGUUCUAUGUAGAAGGCCCAUAUCUGUUCUUAGGGAGGAUAUACAUGAGGAUCACCCAUGUGUAGAGCUGGUGGACUGGUCAGC			15.4	35.5
GAAAAACAUGAGGAUCACCCAUGUAAAAAAAUGGGAGGAUAUACAAAGACGAAAGUCAAAGUAGAAGGCCUGAAAG	54.9	20.7		
